Screening results from PubChem BioAssay.
Apaf1 inhib – blocks human Apaf-1 apoptosome activity; O14727; reconstituted apoptosome caspase-3 activity, DEVD-Rh110 fluorescence; inhibition, % at 20 µM; hit rate 0.71% among 330,000; active = inhibition of at least 40% at 20 µM
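detection = Rh110 fluorescence intensity | test system = biochemical Apaf-1 apoptosome reconstitution | also added = cytochrome c and DEVD-Rh110 substrate | schedule = 30 min plus 50 min, RT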
PAFAH1B2 inh – inhibitors of human PAFAH1B2; hit rate 1.2% among 340,000; AID 492953; recombinant PAFAH1B2, FP-rhodamine activity probe, fluorescence polarization; inhibition, % at 3.39 µM; P68402;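 active = inhibition above the mean of all tested compounds plus 3 SD, cut at about 24% in these data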
Target sequence (P68402 whole entry, looked up): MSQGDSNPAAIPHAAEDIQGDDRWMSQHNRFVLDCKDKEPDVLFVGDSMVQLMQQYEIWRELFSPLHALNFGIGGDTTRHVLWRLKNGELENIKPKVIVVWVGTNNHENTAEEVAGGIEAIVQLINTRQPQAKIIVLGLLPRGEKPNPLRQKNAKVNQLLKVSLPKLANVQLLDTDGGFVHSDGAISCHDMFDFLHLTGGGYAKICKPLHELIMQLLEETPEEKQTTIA
PREPL inh – inhibits the human prolyl oligopeptidase-like enzyme | Q4J6C6 | recombinant PREPL, fluorescence polarization activity-based probe | inhibition, % at 5.96 µM | hit rate 0.68% among 320,000; in the data active = inhibition above about 43%
PAFAH1B3 FP inh – blocks human PAF acetylhydrolase 1B catalytic subunit 3. Q15102. hit rate 0.28% among 340,000. recombinant PAFAH1B3, FP-rhodamine probe, fluorescence polarization. AID 492972. inhibition, % at 3.39 µM;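 active = inhibition above the screen-wide average of all tested compounds plus 3 SD, cut at about 25% in these data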
Target sequence (Q15102 whole entry, looked up): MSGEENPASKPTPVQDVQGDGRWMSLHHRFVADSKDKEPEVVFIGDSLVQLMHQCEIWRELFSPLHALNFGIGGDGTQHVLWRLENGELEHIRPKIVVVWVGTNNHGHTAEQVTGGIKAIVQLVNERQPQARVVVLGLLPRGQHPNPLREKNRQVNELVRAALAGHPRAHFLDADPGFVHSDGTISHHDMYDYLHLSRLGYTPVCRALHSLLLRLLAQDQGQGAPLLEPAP
pPAFAH FP inh – inhibitors of human plasma PAF acetylhydrolase (pPAFAH); recombinant pPAFAH, FP-rhodamine probe fluorescence polarization; inhibition, % at 3.39 µM; Q13093; AID 463082; hit rate 1.5% among 330,000;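 active = inhibition above the mean inhibition across the screen plus 3 SD, cut at about 25% in these data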;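 note: inhibitors block binding of the rhodamine activity-based probe so polarization drops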
PAFAH2 FP inh – PAFAH2 (human) inhibition. hit rate 0.99% among 340,000. Q99487. recombinant PAFAH2, FP-rhodamine activity probe, fluorescence polarization. inhibition, % at 3.39 µM;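 active = inhibition above the mean over all tested compounds plus 3 SD, cut at about 30% in these data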;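 note: inhibitors block probe labeling of enzyme so polarization drops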
PAFAH2 confirm – confirmation of human PAFAH2 inhibitors; AID 493030; hit rate 65% among 2,300; recombinant PAFAH2, FP-rhodamine activity probe, fluorescence polarization; shares compounds with PAFAH2 FP inh; inhibition, % at 3.39 µM;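 active = mean inhibition over three repeats above a set limit taken from the earlier primary screen, cut at about 30% in these data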;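 note: inhibitor blocks binding of rhodamine activity probe so polarization falls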
Large screens that a line does not name were inactive (follow-up assays come after a bar, where shown). Compounds with a hit are over-represented: about 3.5% of the library has one in this group of screens.

O=C(COC(=O)C12CC3CC(CC(C3)C1)C2)Nc1ncc(Cl)cc1Cl	PAFAH2 FP inh 43 | PAFAH2 confirm inactive
O=[N+]([O-])c1ccc(O)c(/C=N/Nc2ccccc2Cl)c1	PAFAH2 FP inh 74 | PAFAH2 confirm 62
O=C1Nc2ccccc2/C1=N\N=C\c1ccc(O)c(O)c1	PAFAH2 FP inh 46 | PAFAH2 confirm inactive
COC(=O)c1cc(S(=O)(=O)NCCc2cccc(C)c2)cn1C	none
COC(=O)c1ccc(-c2ccc(/C=N/NC(=O)Cc3nnc(N)s3)o2)cc1	PAFAH2 FP inh 43 | PAFAH2 confirm inactive
C=CCN1C(=O)C(C)NC1=S (centres undefined)	none (no result: Apaf1 inhib, PREPL inh, pPAFAH FP inh)
O=S(=O)(NNc1nccc(C(F)(F)F)n1)c1cccc(Cl)c1Cl	none
COc1cc(C(=O)OCC(=O)Nc2cc(S(=O)(=O)N3CCOCC3)ccc2C)ccc1OCC(C)C	PAFAH2 FP inh 58 | PAFAH2 confirm 49
COc1ccc(/C=C/C(=O)OCC(=O)NCc2ccco2)cc1OC	PAFAH2 FP inh 49 | PAFAH2 confirm 38
COC(=O)C1C2CCCCC1C(=O)O2 (centres undefined)	none (no result: Apaf1 inhib, PREPL inh, pPAFAH FP inh)
COc1ccc(CCN(C)C(=O)COc2ccc(N(C)S(=O)(=O)c3ccc(C)cc3)cc2)cc1OC	none
COc1ccc(/C=C/C(=O)OCC(=O)Nc2ncc(Cl)cc2Cl)cc1	PAFAH2 FP inh 37 | PAFAH2 confirm 43
O=C(N/N=C/C=C/c1ccco1)c1ccncc1	none
CC1CCCC(C)N1C(=O)COC(=O)c1ccco1 (centres undefined)	PAFAH2 FP inh 31 | PAFAH2 confirm inactive
CC(=O)c1c(C)[nH]c(C(=O)OCC(=O)N2CCc3ccccc32)c1C	PAFAH2 FP inh 44 | PAFAH2 confirm inactive
Cc1cccc(NC(=O)/C(C#N)=C/c2ccc(F)cc2)n1	none
O=C(CN(C(=O)CNC(=O)c1cccs1)c1ccccc1F)NC1CCCC1	none
Cc1cccc(NC(=O)COC(=O)c2ccc(C)c(S(=O)(=O)N3CCCCC3)c2)c1	PAFAH2 FP inh 42 | PAFAH2 confirm 38
O=C(Nc1ccccc1C(=O)NCCc1ccccc1)c1cnccn1	PAFAH2 FP inh 32 | PAFAH2 confirm inactive
CCn1c(SCC(=O)c2ccc(O)c(O)c2)nnc1-c1ccccc1OC	pPAFAH FP inh 29, PAFAH2 FP inh 42 | PAFAH2 confirm inactive
O=C(COC(=O)c1cccc(S(=O)(=O)N2CCc3ccccc32)c1)NCc1ccco1	PAFAH2 FP inh 33 | PAFAH2 confirm inactive
Cc1c(C#N)c(O)[nH]c(=O)c1N=Nc1ccc(S(N)(=O)=O)cc1	PAFAH2 FP inh 47 | PAFAH2 confirm inactive
Cc1ccc(NC(=O)C2CC3CCC2C3)c(Br)c1 (centres undefined)	none (no result: PREPL inh, pPAFAH FP inh)
CCc1ccc(N(CC(=O)N2CCOCC2)S(C)(=O)=O)cc1	none
O=[N+]([O-])c1cccc(S(=O)(=O)NCCc2cccs2)c1	none
CCOC(=O)c1c(NC(=O)C2CC(Cl)=CCC2C(=O)O)sc2c1CCCCC2 (centres undefined)	PAFAH2 FP inh 38 | PAFAH2 confirm inactive
O=C1/C(=C\c2cc(Br)cc(Br)c2O)SC(=S)N1Cc1ccccc1	none
C[C@@H]1NC(=O)[C@H](CCC(N)=O)NC(=O)c2cc([N+](=O)[O-])cc(I)c2NCCC[C@@H](C(N)=O)NC1=O	none
CSc1ccc(/C=C/C(=O)OCC(=O)N(C)CCC#N)cc1	none
O=C(COC(=O)c1ccc(F)cc1F)Nc1cccc(S(=O)(=O)N2CCOCC2)c1	PAFAH2 FP inh 34 (no result: PREPL inh, pPAFAH FP inh) | PAFAH2 confirm 35
O=C(O)c1ccc2c(=O)n3c(nc2c1)/C(=C/c1ccc(C(F)(F)F)cc1)CC3	none
CCSc1nnc(NC(=O)CSc2c(Cl)cccc2Cl)s1	PAFAH2 FP inh 50 | PAFAH2 confirm 42
CC1=C(C)C(C)=C(C#N)C(=C(C#N)C#N)N1	none (no result: PAFAH1B2 inh, PAFAH1B3 FP inh, PAFAH2 FP inh)
Cn1cc(C=C2C(=O)OC3(CCCCC3)OC2=O)c2ccccc21	PAFAH2 FP inh 46 | PAFAH2 confirm 46
Cc1c(NS(=O)(=O)c2ccc(N3CCCCC3)c([N+](=O)[O-])c2)c(=O)n(-c2ccccc2)n1C	none
Cc1nc(NC(=O)COC(=O)CNC(=O)c2ccco2)c(Cl)cc1Cl	none
COc1cccc(C(=O)OCn2nnc3ccccc3c2=O)c1	PAFAH2 FP inh 37 | PAFAH2 confirm inactive
Cc1ccc(C(C(=O)NCCc2ccccc2)N(C(=O)c2csnn2)C2CC2)cc1 (centres undefined)	none
O=C(COC(=O)c1cc2c(s1)CCCC2)Nc1ccc(Cl)cn1	PAFAH2 FP inh 30 | PAFAH2 confirm 33
O=[N+]([O-])c1cccc(S(=O)(=O)Nc2nc3ccccc3nc2Nc2cccc(S(=O)(=O)N3CCCCC3)c2)c1	PAFAH2 FP inh 45 (no result: Apaf1 inhib, PREPL inh, pPAFAH FP inh) | PAFAH2 confirm inactive
Cc1ccccc1CN(C)C(=O)COC(=O)c1ccc2[nH]c(C)c(C)c2c1	PAFAH2 FP inh 51 | PAFAH2 confirm 31
CC(C)(C)C(=O)Nc1ccccc1C(=O)NCCC(=O)Nc1ccccc1	none
COc1ccc(C(=O)OCC(=O)Nc2cc(C)c(C)cc2[N+](=O)[O-])cc1	PAFAH2 FP inh 39 | PAFAH2 confirm 32
Cc1ccc(C(=O)OCC(=O)Nc2ccccc2)cc1S(=O)(=O)N1CCCCC1	PAFAH2 FP inh 50 | PAFAH2 confirm 36
Oc1ccc(/C=N/N=C/c2ccc(O)c(O)c2)cc1O	PAFAH2 FP inh 54 | PAFAH2 confirm inactive
Cc1c(NS(=O)(=O)c2ccc(N)cc2)c(=O)n(-c2ccccc2)n1C	none
O=C(COC(=O)c1ccccc1C(=O)c1ccccc1)Nc1cccc([N+](=O)[O-])c1	PAFAH2 FP inh 89 | PAFAH2 confirm 82
COc1cc(/C=C/C(=O)O)ccc1O	none
Nc1nnc(CC(=O)N/N=C\c2ccc(-c3cccc(Cl)c3)o2)s1	PAFAH2 FP inh 48 | PAFAH2 confirm inactive
CCCCOc1ccc(N(CC(=O)NCCOC)C(=O)CCC(=O)Nc2ccccn2)cc1	none
CCN(CC(=O)Nc1ccc(NC(C)=O)cc1)CC(=O)Nc1cc(C)on1	none
O=C(OCc1nc2ccccc2c(=O)[nH]1)c1cccs1	PAFAH2 FP inh 42 | PAFAH2 confirm inactive
O=C(COC(=O)c1ccc2ncsc2c1)Nc1ccccc1Br	PAFAH2 FP inh 63 | PAFAH2 confirm 43
O=C(NCC(=O)N(c1cccnc1)C(C(=O)NC1CCCC1)c1cccs1)c1cccs1 (centres undefined)	none
CCOC(=O)C1CCN(S(=O)(=O)c2ccc3c(c2)NC(=O)C(C)C(=O)N3)CC1 (centres undefined)	none
CCN(CC)S(=O)(=O)c1ccc(C(=O)NCC2(N3CCOCC3)CCCCC2)cc1	none
Cn1cccc1C(=O)OCC(=O)N1CCc2ccccc21	PAFAH2 FP inh 31 | PAFAH2 confirm inactive
CC(=O)Nc1ccc(S(=O)(=O)N(C)CC(=O)OCC(=O)N(CC(C)C)C2CCS(=O)(=O)C2)cc1 (centres undefined)	none
CCN1CCN(c2ccc(S(=O)(=O)N3CCOCC3)cc2NC(=O)/C=C/c2cccc(OC)c2OC)CC1	none
O=C(O)/C(=C\c1cccc(O)c1)c1ccc(S(=O)(=O)N2CCCC2)s1	none
O=C1Nc2ccc(Br)cc2C1(O)c1ccccc1 (centres undefined)	none
CC12CCC(C(=O)N/N=C/c3ccc(O)cc3O)(OC1=O)C2(C)C (centres undefined)	none
